Assays:
[1] = Cmax in BALB/c mouse at 10 mg/kg, po measured for 8 hrs; assay type: ADME, organism-based; parameters: route oral, dose 10 mg/kg, time 8 hrs; settings: in vivo
Outline: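 BALB/c mice dosed I.V. or P.O. at the stated dose; plasma levels followed for 8 h. Parameters from noncompartmental analysis: AUC (h.ng/ml), T1/2 (h), Cl (L/h/Kg), Vd (L/Kg), Cmax (ng/ml), Tmax (h).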

[2] = biological target: Voltage-gated inwardly rectifying potassium channel KCNH2 (Homo sapiens, UniProt Q12809); experiment: Inhibition of human ERG by fluorescence polarization assay
Outline: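 Predictor h-ERG membrane preparations (sonicated) incubated with test compound dilutions and fluorescent tracer (working 4X tracer at 4 nM) at room temperature for ≥1 h. Read-out by fluorescence polarization, ex 530/25, em 590/35.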

Cytochrome P450 2C9 = Cytochrome P450 2C9 (Homo sapiens, UniProt P11712); experiment: Inhibition of CYP2C9 (unknown origin) using Luciferin-H as substrate at 10 uM preincubated with enzyme and substrate for 5 mins followed by addition of NADPH regeneration system and measured after 60 mins by luminescence method; assay type: ADME
Outline: (§1)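 P450-Glo luminescence assays with these substrates: Luciferin-ME (CYP1A2), Luciferin-PPXE (CYP3A4), Luciferin-H (CYP2C9), LuciferinH-EG (CYP2C19), Luciferin-ME-EG (CYP2D6). Compounds run in 1/3 serial dilutions from 10 µM in 0.5% DMSO with enzyme and substrate. After 5 min preincubation, NADPH regeneration reagent added; 60 min at 37 °C, then detection reagent for 30 min. Background subtracted.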

Cytochrome P450 2C19 = Cytochrome P450 2C19 (Homo sapiens, UniProt P33261); experiment: Inhibition of CYP2C19 (unknown origin) using LuciferinH-EG as substrate at 10 uM preincubated with enzyme and substrate for 5 mins followed by addition of NADPH regeneration system and measured after 60 mins by luminescence method; assay type: ADME; outline: as §1
[3] = Inhibition of PI3K/mTOR in human U2OS cells assessed as inhibition of AKT1 phosphorylation at Ser473 residue by C-ELISA; assay type: cell-based
Outline: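 U2OS osteosarcoma cells grown in 0.1% FBS and serum-stimulated. Endogenous phospho-AKT1 Ser473 quantified by cell-based ELISA with chemiluminescent substrate. Signal plotted against inhibitor concentration and fitted to a sigmoid dose-response curve.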

[4] = Inhibition of PI3K/mTOR in human MCF7 cells assessed as reduction of AKT phosphorylation at Thr308 residue measured after 3 hrs by western blot assay; assay type: cell-based; settings: MCF7, 3 h
Outline: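 MCF7 cells treated for 3 h across a dose range, washed and lysed with phosphatase and protease inhibitors. Lysates run on 10% SDS-PAGE and blotted, antibodies incubated overnight at 4 °C.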

Chain of Cytochrome P450 2C19 (P33261 whole entry): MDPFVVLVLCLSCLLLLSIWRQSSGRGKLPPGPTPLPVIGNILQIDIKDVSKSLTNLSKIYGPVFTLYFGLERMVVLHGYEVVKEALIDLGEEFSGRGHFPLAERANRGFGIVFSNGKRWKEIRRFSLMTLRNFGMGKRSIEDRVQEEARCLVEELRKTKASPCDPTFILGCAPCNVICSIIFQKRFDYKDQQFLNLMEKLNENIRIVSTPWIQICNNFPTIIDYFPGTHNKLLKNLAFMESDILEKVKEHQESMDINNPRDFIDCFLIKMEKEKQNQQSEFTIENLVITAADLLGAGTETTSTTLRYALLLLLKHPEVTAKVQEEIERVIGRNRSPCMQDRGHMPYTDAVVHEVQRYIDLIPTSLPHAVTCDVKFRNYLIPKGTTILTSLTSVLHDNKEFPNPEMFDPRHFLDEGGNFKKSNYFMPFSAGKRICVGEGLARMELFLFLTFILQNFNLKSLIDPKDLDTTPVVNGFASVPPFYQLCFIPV
Chain of Voltage-gated inwardly rectifying potassium channel KCNH2 (Q12809 whole entry): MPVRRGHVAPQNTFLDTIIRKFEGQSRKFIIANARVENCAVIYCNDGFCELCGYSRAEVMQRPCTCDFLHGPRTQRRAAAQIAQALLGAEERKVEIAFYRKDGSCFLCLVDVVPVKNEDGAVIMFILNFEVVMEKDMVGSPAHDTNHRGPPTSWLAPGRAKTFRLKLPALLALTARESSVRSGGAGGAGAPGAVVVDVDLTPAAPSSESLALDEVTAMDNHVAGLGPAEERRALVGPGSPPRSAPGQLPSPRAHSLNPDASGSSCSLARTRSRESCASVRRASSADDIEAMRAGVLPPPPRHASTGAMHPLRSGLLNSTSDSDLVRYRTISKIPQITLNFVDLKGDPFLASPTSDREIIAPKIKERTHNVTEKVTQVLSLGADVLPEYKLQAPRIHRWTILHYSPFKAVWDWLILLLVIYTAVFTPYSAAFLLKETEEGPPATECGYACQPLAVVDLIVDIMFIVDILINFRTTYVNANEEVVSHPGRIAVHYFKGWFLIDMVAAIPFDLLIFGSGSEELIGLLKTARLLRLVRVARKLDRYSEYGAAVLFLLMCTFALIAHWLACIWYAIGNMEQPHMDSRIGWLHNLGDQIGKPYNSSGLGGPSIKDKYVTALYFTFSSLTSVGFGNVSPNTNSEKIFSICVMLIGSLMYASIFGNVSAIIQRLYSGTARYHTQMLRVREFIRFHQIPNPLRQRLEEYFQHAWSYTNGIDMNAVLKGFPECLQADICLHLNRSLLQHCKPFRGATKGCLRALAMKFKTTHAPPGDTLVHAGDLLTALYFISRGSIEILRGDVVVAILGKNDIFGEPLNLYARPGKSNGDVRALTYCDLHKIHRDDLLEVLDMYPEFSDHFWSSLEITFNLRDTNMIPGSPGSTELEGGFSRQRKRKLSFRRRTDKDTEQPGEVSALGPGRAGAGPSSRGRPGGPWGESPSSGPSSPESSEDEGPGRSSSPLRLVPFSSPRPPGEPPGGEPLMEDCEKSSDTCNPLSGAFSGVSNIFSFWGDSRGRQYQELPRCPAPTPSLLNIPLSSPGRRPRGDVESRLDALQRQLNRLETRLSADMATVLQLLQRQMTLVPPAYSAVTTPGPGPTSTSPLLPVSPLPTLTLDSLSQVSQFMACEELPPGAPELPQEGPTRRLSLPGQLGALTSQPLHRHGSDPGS
Chain of Cytochrome P450 2C9 (P11712 whole entry): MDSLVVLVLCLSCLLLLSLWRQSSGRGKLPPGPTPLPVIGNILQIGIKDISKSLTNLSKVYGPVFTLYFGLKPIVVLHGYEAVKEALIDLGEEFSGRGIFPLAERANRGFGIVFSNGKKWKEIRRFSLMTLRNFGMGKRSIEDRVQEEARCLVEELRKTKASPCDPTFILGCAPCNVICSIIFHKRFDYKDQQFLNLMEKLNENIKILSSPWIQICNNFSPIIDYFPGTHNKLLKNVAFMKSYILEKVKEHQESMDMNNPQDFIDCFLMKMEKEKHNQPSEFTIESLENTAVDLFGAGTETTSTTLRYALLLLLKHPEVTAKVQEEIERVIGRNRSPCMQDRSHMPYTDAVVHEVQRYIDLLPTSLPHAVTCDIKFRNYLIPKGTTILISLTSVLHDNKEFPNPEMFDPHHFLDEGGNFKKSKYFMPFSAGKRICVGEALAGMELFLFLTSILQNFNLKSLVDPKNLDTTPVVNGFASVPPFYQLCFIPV

Cmax [1]: 1570 ng/mL | IC50 (Cytochrome P450 2C9): > 30000 nM | IC50 (Cytochrome P450 2C19): > 30000 nM | EC50 [3]: 0.17 nM | EC50 [4]: 0.14 nM
SMILES: COc1ncc2cc1NS(=O)(=O)c1cccc(c1)C(=O)NCc1cncc(c1)-c1cnc3ccc-2cn13
IC50 [2]: > 30000 nM

Reference: ChEMBL document CHEMBL4819017 (Eur J Med Chem, 2021)
